Data on five compounds can be found in ChEMBL document CHEMBL1130007, “Carbocyclic oxetanocins lacking the C-3' methylene” (1997).

What all share (type): functional
Assay [1] relates to E6SM. Nature of the assay: Minimum inhibitory conc. for 50% inhibition of HSV-2 (G) virus induced cytopathicity in E6SM cells. To be noted: Homo sapiens. In a few lines:
(§1)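 Confluent E6SM or Vero monolayers were infected with 100 CCID50 of virus and allowed 1 h of adsorption. Residual virus was then removed. Cultures were incubated with compound in serial dilutions (400, 200, 100, ... µg/mL). Cytopathicity was scored when it was complete in the untreated infected controls.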
For orientation: Protection from cytopathic effect is a common read-out in antiviral testing.

Assay [2] has as its system E6SM. Nature of the assay: Minimum inhibitory conc. for 50% inhibition of vaccinia virus induced cytopathicity in E6SM cells. Particulars: Homo sapiens.
In assay [3] the test system is E6SM. Nature of the assay: Minimum inhibitory conc. for 50% inhibition of HSV-1 (KOS) virus induced cytopathicity in E6SM cells. To be noted: Homo sapiens.
Assay [4] relates to E6SM. Nature of the assay: Minimum inhibitory conc. for 50% inhibition of TK HSV-1 (B2006) virus induced cytopathicity in E6SM cells. Particulars: Homo sapiens. In a few lines:
as §1

Assay [5] concerns HEL. Nature of the assay: Minimum inhibitory conc. for 50% inhibition of growth in HEL cells. To be noted: Homo sapiens. Summed up:
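HEL cell cytotoxicity was measured as inhibition of normal cell growth. The value is the concentration inhibiting growth by 50%.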

The test system of assay [6] is E6SM. Nature of the assay: Minimum inhibitory conc. for 50% inhibition of vesicular stomatitis virus induced cytopathicity in E6SM cells. To be noted: Homo sapiens.
The subject of assay [7] is E6SM. Nature of the assay: Minimum inhibitory conc. for 50% inhibition of alteration of morphology in E6SM cells. To be noted: Homo sapiens. In a few lines: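 Toxicity in E6SM, HeLa or Vero cultures was judged by microscopically visible alteration of normal cell morphology. The value is the concentration producing this alteration (50%).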
The test system of assay [8] is HEL. Nature of the assay: Minimum inhibitory conc. for 50% inhibition of TK VZV (07/1) virus plaque formation in HEL cells. To be noted: Homo sapiens.
Assay [9] deals with E6SM. Nature of the assay: Minimum inhibitory conc. for 50% inhibition of HSV-2 (Lyons) virus induced cytopathicity in E6SM cells. To be noted: Homo sapiens. Summed up:
as §1

The test system of assay [10] is E6SM. Nature of the assay: Minimum inhibitory conc. for 50% inhibition of HSV-1 (McIntyre) virus induced cytopathicity in E6SM cells. To be noted: Homo sapiens.
For assay [11], the system named is HEL. Nature of the assay: Minimum inhibitory conc. for 50% inhibition of VZV (OKA) virus plaque formation in HEL cells. To be noted: Homo sapiens.
The test system of assay [12] is HEL. Nature of the assay: Minimum inhibitory conc. for 50% inhibition of VZV (YS) virus plaque formation in HEL cells. Particulars: Homo sapiens.
In assay [13] the test system is E6SM. Nature of the assay: Minimum inhibitory conc. for 50% inhibition of HSV-2 (196) virus induced cytopathicity in E6SM cells. Particulars: Homo sapiens. In a few lines: as §1
The test system of assay [14] is E6SM. Nature of the assay: Minimum inhibitory conc. for 50% inhibition of HSV-1 (F) virus induced cytopathicity in E6SM cells. To be noted: Homo sapiens. Summed up:
as §1

The subject of assay [15] is HEL. Nature of the assay: Minimum inhibitory conc. for 50% inhibition of TK-VZV (YS/R) virus plaque formation in HEL cells. Particulars: Homo sapiens.
For assay [16], the system named is HEL. Nature of the assay: Minimum inhibitory conc. for 50% inhibition of CMV (AD-169) virus plaque formation in HEL cells. To be noted: Homo sapiens. In a few lines: (§2)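 HEL cell cultures were inoculated with 100 CCID50 of virus and allowed 1 h of adsorption. Residual virus was then removed. Cultures were incubated with compound at graded concentrations (400, 200, 100, ... µg/mL). Read-out was virus plaque formation, scored when the infected controls were fully affected. The value is the concentration reducing plaque formation by 50%.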

The test system of assay [17] is HEL. Nature of the assay: Minimum inhibitory conc. for 50% inhibition of CMV (Davis) virus plaque formation in HEL cells. Particulars: Homo sapiens. Summed up: as §2
For assay [18], the system named is HeLa. Nature of the assay: Minimum inhibitory conc. for 50% inhibition of coxsackie B4 virus induced cytopathicity in HeLa cells. To be noted: Homo sapiens.
The subject of assay [19] is Vero. Nature of the assay: Minimum inhibitory conc. for 50% inhibition of Sindbis virus induced cytopathicity in Vero cells. Particulars: Chlorocebus sabaeus. In a few lines: as §1
Assay [20] relates to Vero. Nature of the assay: Minimum inhibitory conc. for 50% inhibition of Parainfluenza-3 virus induced cytopathicity in Vero cells. Particulars: Chlorocebus sabaeus. Summed up:
as §1

The subject of assay [21] is HeLa. Nature of the assay: Minimum inhibitory conc. for 50% inhibition of vesicular stomatitis virus induced cytopathicity in HeLa cells. Particulars: Homo sapiens.
The test system of assay [22] is HeLa. Nature of the assay: Minimum inhibitory conc. for 50% inhibition of morphology […] in HeLa cells. To be noted: Homo sapiens.
Assay [23] concerns Vero. Nature of the assay: Minimum inhibitory conc. for 50% inhibition of forest virus induced cytopathicity in Vero cells. Particulars: Chlorocebus sabaeus. In a few lines:
as §1

Assay [24] relates to Vero. Nature of the assay: Minimum inhibitory conc. for 50% inhibition of alteration of morphology in Vero cells. To be noted: Chlorocebus sabaeus.
For assay [25], the system named is Vero. Nature of the assay: Minimum inhibitory conc. for 50% inhibition of Reo-1 virus induced cytopathicity in Vero cells. Particulars: Chlorocebus sabaeus. In a few lines:
as §1

The test system of assay [26] is HeLa. Nature of the assay: Minimum inhibitory conc. for 50% inhibition of Polio-1 virus induced cytopathicity in HeLa cells. Particulars: Homo sapiens.

SMILES strings stand for the structures. ≈ marks a conversion by molar mass, not a printed value. Some results are limits rather than exact numbers.

Regarding `Nc1nc2c(ncn2COCCO)c(=O)[nH]1` [ACYCLOVIR], the MIC is 0.07 µg/mL (≈ 0.311 µM) in assay [1]; above 200 µg/mL in assay [2]; 0.04 µg/mL (≈ 0.178 µM) in [3]; 70 µg/mL (≈ 311 µM) in assay [4]; above 200 µg/mL in assay [5]; above 200 µg/mL in [6]. For the same compound, the MIC in [7] is 400 µg/mL (≈ 1780 µM).

For the compound `O=c1[nH]c(=O)n([C@H]2C[C@H](O)[C@@H](CO)O2)cc1/C=C/Br` [BRIVUDINE], the MIC in [1] was above 200 µg/mL; in [2], 0.07 µg/mL (≈ 0.21 µM); in assay [8], 5 µg/mL (≈ 15 µM); in assay [3], 0.004 µg/mL (≈ 0.012 µM); in [9] it was 100 µg/mL (≈ 300 µM); in assay [4] it was 7 µg/mL (≈ 21 µM). In addition, the MIC in assay [10] is 0.007 µg/mL (≈ 0.021 µM); in [11] it was 0.0008 µg/mL (≈ 0.0024 µM); in assay [12], 0.002 µg/mL (≈ 0.006 µM); in [5], 150 µg/mL (≈ 450 µM); in assay [6], above 200 µg/mL; in [13], above 200 µg/mL. Also, the MIC is 0.01 µg/mL (≈ 0.03 µM) in [14], above 50 µg/mL in assay [15] and above 400 µg/mL in [7].

Consider `Nc1ccn(C[C@@H](CO)OCP(=O)(O)O)c(=O)n1.O.O` [CIDOFOVIR], for which the MIC in assay [16] stood at 0.06 µg/mL; in assay [17] it was 0.07 µg/mL.

As for `Nc1nc2c(ncn2COC(CO)CO)c(=O)[nH]1` [GANCICLOVIR], the MIC was determined as 1.5 µg/mL (≈ 5.88 µM) in assay [16] and 0.13 µg/mL (≈ 0.509 µM) in [17].

Take `NC(=O)c1ncn([C@@H]2O[C@H](CO)[C@@H](O)[C@H]2O)n1` [RIBAVIRIN]: the MIC in assay [18] is 70 µg/mL (≈ 287 µM); in assay [19], 150 µg/mL (≈ 614 µM); in [20], 70 µg/mL (≈ 287 µM); in assay [21] it was 4 µg/mL (≈ 16.4 µM); in assay [22], above 200 µg/mL; in assay [23], 300 µg/mL (≈ 1230 µM). For the same compound, the MIC in [24] is above 400 µg/mL; in assay [25], 70 µg/mL (≈ 287 µM); in assay [26], 70 µg/mL (≈ 287 µM).
